Each structure is given as a SMILES string.

The target of data set [1] is T1, Broad substrate specificity ATP-binding cassette transporter ABCG2 (Homo sapiens, UniProt Q9UNQ0).
T1 sequence (Q9UNQ0 whole entry): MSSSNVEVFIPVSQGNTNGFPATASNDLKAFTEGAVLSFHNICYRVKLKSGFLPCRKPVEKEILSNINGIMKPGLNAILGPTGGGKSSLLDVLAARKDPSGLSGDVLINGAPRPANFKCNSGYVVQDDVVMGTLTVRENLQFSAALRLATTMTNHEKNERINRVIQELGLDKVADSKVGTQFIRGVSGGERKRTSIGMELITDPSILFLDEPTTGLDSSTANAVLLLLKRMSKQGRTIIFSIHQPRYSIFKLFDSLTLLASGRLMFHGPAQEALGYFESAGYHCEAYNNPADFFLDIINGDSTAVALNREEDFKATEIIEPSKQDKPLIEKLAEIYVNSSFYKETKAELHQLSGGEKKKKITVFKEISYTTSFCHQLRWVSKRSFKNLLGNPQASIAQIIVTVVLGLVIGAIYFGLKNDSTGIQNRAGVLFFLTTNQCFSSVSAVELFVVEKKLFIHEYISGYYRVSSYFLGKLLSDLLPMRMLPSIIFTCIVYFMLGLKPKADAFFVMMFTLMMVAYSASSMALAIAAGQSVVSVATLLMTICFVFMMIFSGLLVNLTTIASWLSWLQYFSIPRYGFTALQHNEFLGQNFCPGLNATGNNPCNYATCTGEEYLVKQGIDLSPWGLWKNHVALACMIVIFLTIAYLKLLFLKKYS
The data set is described as follows: Binding affinity to ABCG2 (unknown origin) expressed in HEK293 cells assessed as modulation of 5D3 binding at 5 uM after 45 mins by flow cytometric analysis relative to Ko143. The following applies: hek293, 0.75 h. In kind it is cell-based. An outline of the steps:
(§1)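 5D3 shift assay on ABCG2-transfected HEK293 cells (0.5 × 10^6 cells/tube) in PBS with 0.5% BSA. Compound at 2 or 5 μM plus 5D3 anti-ABCG2 antibody or isotype control (1 μg/mL), 45 min at 37 °C. Anti-mouse Alexa Fluor 488 secondary (3 μg/mL), 30 min at 37 °C. Binding read by flow cytometry, expressed relative to 2 μM Ko143 (100%). Mean ± SD of ≥3 independent experiments.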
(In general: Flow cytometry measures light scatter and fluorescence of single cells or particles in a stream.)

For data set [2], the target named is T1, Broad substrate specificity ATP-binding cassette transporter ABCG2. Put plainly: Binding affinity to ABCG2 (unknown origin) expressed in HEK293 cells assessed as modulation of 5D3 binding at 2 uM after 45 mins by flow cytometric analysis relative to Ko143. Type of data set: cell-based. The following applies: hek293, 0.75 h. Summed up:
as §1

Data set [3] shares this target. Put plainly: Inhibition of human ABCG2 expressed in Sf9 insect cell membranes assessed as inhibition of quercetin-stimulated ATPase activity after 30 mins by colorimetric analysis in presence of sodium orthovanadate. The note with it: for inhibition (INH): human, sf9, 0.5 h. Summed up:
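Quercetin (2 μM)-stimulated vanadate-sensitive ATPase assay on cholesterol-loaded ABCG2 Sf9 membranes (10 μg/sample) in Tris/NaCl buffer, pH 8.0. Compound at 0.01, 0.03, 0.5 and 2 μM. ATP-Mg 3.9 mM, 30 min at 37 °C. Released phosphate read colorimetrically at 880 nm. IC50 estimated as 50% inhibition of initial activity; three independent experiments.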

For data set [4] the target is unchanged. The data set is described as follows: Inhibition of human ABCG2 ATPase activity expressed in Sf9 insect cell membranes at 2 uM after 30 mins by colorimetric analysis relative to basal control in presence of sodium orthovanadate. The note with it: sf9, 0.5 h. Summed up: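 Basal vanadate-sensitive ATPase assay on cholesterol-loaded membranes from human ABCG2-expressing Sf9 cells (0.5 mg/mL; 10 μg/sample). Buffer: 50 mM Tris-HCl, 50 mM NaCl, pH 8.0, with azide, ouabain, DTT and EGTA, ± 0.33 mM orthovanadate. Compound at 2 μM, or substrates nilotinib 0.1 μM, quercetin 2 μM, prazosin 20 μM. ATP-Mg 3.9 mM, 30 min at 37 °C. Phosphate read by molybdate/ascorbate at 880 nm.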

Data set [5] concerns the target T2, ABCG2 (Homo sapiens, UniProt Q9UNQ0).
T2 sequence (Q9UNQ0 whole entry): T1 sequence (Q9UNQ0 whole entry)
The data set is described as follows: Inhibition of ABCG2 (unknown origin)-mediated pheophorbide A efflux expressed in HEK293 cells at 1 to 5 uM after 30 mins by flow cytometric analysis relative to control. In kind it is cell-based. The note with it: HEK293 cells expressing ABCG2, probe pheophorbide A, read-out: Imax. Summed up: (§2)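 Cells seeded at 1.5 × 10^5 cells/well and grown 48 h were exposed to BODIPY-prazosin (0.2 μM) or pheophorbide A (2 μM) for 30 min at 37 °C with or without compound. After washing and trypsinization, intracellular fluorescence was read by flow cytometry (FL4, ≥10 000 events). Percent inhibition = (C−M)/(Cev−M)×100, where Cev is from ABCG2-negative control cells.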

Data set [6] concerns the target T1, Broad substrate specificity ATP-binding cassette transporter ABCG2. The data set is described as follows: Inhibition of ABCG2 (unknown origin)-mediated BODIPY-prazosin efflux expressed in HEK293 cells at 1 to 5 uM after 30 mins by flow cytometric analysis. Type of data set: cell-based. The note with it: hek293, 0.5 h. An outline of the steps:
as §2

The target of data set [7] is Multidrug resistance-associated protein 1 (Homo sapiens, UniProt P33527). The data set is described as follows: Inhibition of ABCC1 (unknown origin)-mediated calcein-AM efflux expressed in HEK293 cells at 5 uM after 30 mins by flow cytometric analysis. The following applies: hek293, 0.5 h. In kind it is cell-based.
Data set [8] concerns the target ATP-dependent translocase ABCB1 (Homo sapiens, UniProt P08183). The data set is described as follows: Inhibition of ABCB1 (unknown origin)-mediated rhodamine 123 efflux expressed in mouse NIH/3T3 cells at 5 uM after 30 mins by flow cytometric analysis. Type of data set: cell-based. The following applies: nih/3t3, 0.5 h.
Data set [9] deals with T2, ABCG2. Put plainly: Inhibition of ABCG2 (unknown origin)-mediated mitoxantrone efflux expressed in HEK293 cells at 5 to 10 uM after 30 mins by flow cytometric analysis relative to control. In kind it is cell-based. The note with it: HEK293 cells expressing ABCG2, probe mitoxantrone, read-out: Imax.
The target of data set [10] is T1, Broad substrate specificity ATP-binding cassette transporter ABCG2. The data set is described as follows: Inhibition of ABCG2 (unknown origin)-mediated mitoxantrone efflux expressed in HEK293 cells after 30 mins by flow cytometric analysis. Type of data set: cell-based.
The target is the same in data set [11]. Put plainly: Inhibition of ABCG2-mediated mitoxantrone efflux in mitoxantrone-selected human H460 cells after 30 mins by flow cytometric analysis. In kind it is cell-based.
Data set [12] has as its target T2, ABCG2. The data set is described as follows: Inhibition of ABCG2-mediated mitoxantrone efflux in mitoxantrone-selected human H460 cells at 5 to 10 uM after 30 mins by flow cytometric analysis relative to control. The note with it: probe mitoxantrone, read-out: Imax. Type of data set: cell-based.

Multidrug resistance-associated protein 1, sequence (P33527 whole entry): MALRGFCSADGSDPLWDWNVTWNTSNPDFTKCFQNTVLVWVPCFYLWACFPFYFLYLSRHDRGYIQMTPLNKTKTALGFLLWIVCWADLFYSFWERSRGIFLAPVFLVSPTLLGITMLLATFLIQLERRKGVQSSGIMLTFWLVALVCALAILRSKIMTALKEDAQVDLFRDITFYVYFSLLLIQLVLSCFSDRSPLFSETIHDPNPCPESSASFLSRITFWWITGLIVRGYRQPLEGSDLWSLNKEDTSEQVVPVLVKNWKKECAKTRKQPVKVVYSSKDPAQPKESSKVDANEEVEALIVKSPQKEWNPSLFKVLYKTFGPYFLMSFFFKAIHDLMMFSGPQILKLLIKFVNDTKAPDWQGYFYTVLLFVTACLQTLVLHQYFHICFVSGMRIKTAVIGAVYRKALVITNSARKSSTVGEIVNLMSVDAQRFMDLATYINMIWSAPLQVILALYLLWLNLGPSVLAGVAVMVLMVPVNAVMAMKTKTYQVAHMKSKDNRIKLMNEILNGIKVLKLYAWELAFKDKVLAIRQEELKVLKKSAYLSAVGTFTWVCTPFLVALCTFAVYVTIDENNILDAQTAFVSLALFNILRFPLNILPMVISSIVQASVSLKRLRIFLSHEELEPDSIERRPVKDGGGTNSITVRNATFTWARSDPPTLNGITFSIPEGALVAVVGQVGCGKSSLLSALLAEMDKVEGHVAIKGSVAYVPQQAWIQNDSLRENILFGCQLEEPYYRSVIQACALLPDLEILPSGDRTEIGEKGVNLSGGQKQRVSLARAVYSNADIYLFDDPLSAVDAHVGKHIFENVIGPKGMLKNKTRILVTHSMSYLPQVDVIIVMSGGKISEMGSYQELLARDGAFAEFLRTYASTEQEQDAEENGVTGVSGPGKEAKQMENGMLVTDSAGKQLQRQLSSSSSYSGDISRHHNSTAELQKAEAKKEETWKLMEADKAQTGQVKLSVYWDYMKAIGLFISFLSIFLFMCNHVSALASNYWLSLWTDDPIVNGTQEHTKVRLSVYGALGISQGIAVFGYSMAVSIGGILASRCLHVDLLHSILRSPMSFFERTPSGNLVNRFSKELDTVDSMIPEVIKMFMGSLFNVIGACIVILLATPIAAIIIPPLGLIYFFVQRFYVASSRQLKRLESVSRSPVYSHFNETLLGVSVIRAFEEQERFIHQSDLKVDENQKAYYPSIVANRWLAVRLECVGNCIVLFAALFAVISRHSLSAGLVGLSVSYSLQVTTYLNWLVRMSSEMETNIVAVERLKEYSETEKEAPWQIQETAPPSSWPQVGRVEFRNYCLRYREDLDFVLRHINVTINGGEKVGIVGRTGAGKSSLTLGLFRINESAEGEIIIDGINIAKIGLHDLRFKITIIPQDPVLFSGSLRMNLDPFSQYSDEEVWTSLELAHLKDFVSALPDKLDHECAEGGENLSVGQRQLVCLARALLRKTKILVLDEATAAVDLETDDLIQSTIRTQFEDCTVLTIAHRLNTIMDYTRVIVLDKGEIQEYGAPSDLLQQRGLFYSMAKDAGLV
ATP-dependent translocase ABCB1, sequence (P08183 whole entry): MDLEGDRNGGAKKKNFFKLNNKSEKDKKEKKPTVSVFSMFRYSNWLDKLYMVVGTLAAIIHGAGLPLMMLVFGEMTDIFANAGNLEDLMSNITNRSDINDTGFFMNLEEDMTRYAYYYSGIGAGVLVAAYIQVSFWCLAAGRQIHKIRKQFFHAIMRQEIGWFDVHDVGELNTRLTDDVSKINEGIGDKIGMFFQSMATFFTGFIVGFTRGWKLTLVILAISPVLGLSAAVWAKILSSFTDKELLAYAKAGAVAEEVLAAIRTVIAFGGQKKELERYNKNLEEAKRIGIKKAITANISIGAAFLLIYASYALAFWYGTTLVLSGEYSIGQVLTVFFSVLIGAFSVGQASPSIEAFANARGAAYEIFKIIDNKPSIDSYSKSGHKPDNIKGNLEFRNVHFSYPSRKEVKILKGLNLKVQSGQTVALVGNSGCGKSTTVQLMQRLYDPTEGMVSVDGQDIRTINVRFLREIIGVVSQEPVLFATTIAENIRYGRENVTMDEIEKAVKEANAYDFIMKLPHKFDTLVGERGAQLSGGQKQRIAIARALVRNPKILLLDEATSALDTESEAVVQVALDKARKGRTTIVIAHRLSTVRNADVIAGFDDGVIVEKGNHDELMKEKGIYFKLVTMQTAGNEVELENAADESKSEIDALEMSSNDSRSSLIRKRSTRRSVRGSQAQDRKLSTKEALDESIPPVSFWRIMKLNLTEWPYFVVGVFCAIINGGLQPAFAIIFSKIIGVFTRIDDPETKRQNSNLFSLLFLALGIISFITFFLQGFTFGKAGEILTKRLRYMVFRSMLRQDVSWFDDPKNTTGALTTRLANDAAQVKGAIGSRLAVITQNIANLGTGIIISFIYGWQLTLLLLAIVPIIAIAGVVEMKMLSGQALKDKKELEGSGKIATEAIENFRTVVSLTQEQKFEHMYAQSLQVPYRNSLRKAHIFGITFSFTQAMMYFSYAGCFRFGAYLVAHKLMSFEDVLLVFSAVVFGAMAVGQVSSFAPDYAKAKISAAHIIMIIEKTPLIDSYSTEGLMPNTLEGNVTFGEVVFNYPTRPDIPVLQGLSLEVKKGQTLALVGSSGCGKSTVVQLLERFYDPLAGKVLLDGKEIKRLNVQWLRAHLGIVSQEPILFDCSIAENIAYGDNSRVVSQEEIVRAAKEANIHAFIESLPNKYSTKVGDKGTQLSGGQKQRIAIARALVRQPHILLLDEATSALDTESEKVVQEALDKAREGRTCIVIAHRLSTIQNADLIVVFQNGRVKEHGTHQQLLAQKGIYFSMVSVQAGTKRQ

Turning to `CN(CCc1cn(C)c2ccccc12)C(=O)c1cc(=O)c2c(OCc3ccc(Br)cc3)cccc2o1`, the Activity was determined as 98.9% in data set [1] and 76.4% in data set [2]. The IC50 in data set [3] is over 2 µM. In addition, the “inhibition (INH)” value in data set [3] is given as “Dose-dependent effect”; in data set [4], “Active”; in [6] it was “Active”; in data set [7], “Not Active”; in data set [8] it was “Not Active”. Also, the Emax at 0.5 h came to 80% in [5], 88% in data set [9] and 84% in data set [12]. The 50% effective concentration (EC50) in data set [10] came out at 1 µM; in [11], 0.5 µM.

As to `CN(CCc1c[nH]c2ccccc12)C(=O)c1cc(=O)c2c(OCc3ccc(Br)cc3)cccc2o1`, the values for the Activity in data set [1] and in [2] were 95.9% and 74.6%, respectively. Besides, the half-maximal inhibitory concentration (IC50) in data set [3] was over 2 µM. The “inhibition (INH)” value was “Dose-dependent effect” in data set [3]; “Active” in [4]; “Active” in data set [6]; “Not Active” in [7]; “Not Active” in data set [8]. For the same molecule, the Emax at 0.5 h in data set [5] was 80%; in data set [9], 105%; in [12] it was 89%. In addition, the results for the EC50 in data set [10] and in [11] were 1.11 µM and 0.57 µM, respectively.

For the molecule `COc1ccc2[nH]cc(CCN(C)C(=O)c3cc(=O)c4c(OCc5ccc(Br)cc5)cccc4o3)c2c1`, the Activity in data set [1] came out at 97.4%; in data set [2] it was 82.8%. Besides, the IC50 in data set [3] is over 2 µM. Also, the “inhibition (INH)” value is listed as “Dose-dependent effect” in data set [3]; “Active” in data set [4]; “Active” in [6]; “Not Active” in data set [7]; “Not Active” in [8]. In addition, the Emax at 0.5 h in data set [5] stood at 80%; in [9] it was 101%; in data set [12] it was 96%. The EC50 in data set [10] came out at 0.96 µM; in data set [11], 0.53 µM.

For `COc1ccc2[nH]cc(CCNC(=O)c3cc(=O)c4cc(OCc5ccc(Br)cc5)ccc4o3)c2c1`, the Activity in data set [1] was determined as 99.9%; in data set [2], 93.3%. Moreover, the IC50 in data set [3] worked out at 0.53 µM. For the same molecule, the “inhibition (INH)” value in [3] is recorded as “Dose-dependent effect”; in data set [4] it was “Not Active”; in data set [6], “Active”; in data set [7], “Not Active”; in data set [8], “Not Active”. Besides, the Emax at 0.5 h in [5] worked out at 80%; in data set [9], 108%; in [12], 109%. Further, the EC50 in data set [10] came out at 0.29 µM; in data set [11], 0.1 µM.

Take `CN(CCc1c[nH]c2ccccc12)C(=O)c1cc(=O)c2cc(OCc3ccc(Br)cc3)ccc2o1`: the Activity is 79.4% in data set [1] and 47.6% in [2]. Also, the IC50 in data set [3] was over 2 µM. In addition, the “inhibition (INH)” value in [3] is “Dose-dependent effect”; in [4], “Not Active”. Also, the values for the Emax at 0.5 h in [9] and in [12] were 54% and 50%, respectively. Further, the EC50 in [10] is 2.58 µM; in data set [11] it was 1.67 µM.

Take `CN(CCc1cn(C)c2ccccc12)C(=O)c1cc(=O)c2cc(OCc3ccc(Br)cc3)ccc2o1`: the Activity is 72.1% in data set [1] and 40.9% in data set [2]. The IC50 in data set [3] is over 2 µM. Moreover, the results for the “inhibition (INH)” value in [3] and in [4] were “Dose-dependent effect” and “Not Active”, respectively. For the same molecule, the Emax at 0.5 h in data set [9] came to 50%; in [12] it was 61%. The EC50 in data set [10] is 2.06 µM; in data set [11] it was 2.15 µM.

On to `O=C(NCc1cn(Cc2ccccc2)nn1)c1cc(=O)c2c(OCc3ccc(Br)cc3)cccc2o1`, for which the Activity amounted to 95.4% in data set [1] and 74.3% in data set [2]. In data set [3], the IC50 stood at 0.43 µM. In addition, the “inhibition (INH)” value is recorded as “Dose-dependent effect” in data set [3] and “Not Active” in data set [4]. Also, the values for the Emax at 0.5 h in [9] and in data set [12] were 78% and 76%, respectively. The figures for the EC50 in [10] and in [11] were 1.52 µM and 0.5 µM, respectively.

Turning to `O=C(NCc1cn(Cc2ccc(Br)cc2)nn1)c1cc(=O)c2c(OCc3ccc(Br)cc3)cccc2o1`, the Activity in data set [1] was 91.8%; in [2] it was 78.7%. Also, in [3], the IC50 was 0.93 µM. The “inhibition (INH)” value is given as “Dose-dependent effect” in [3] and “Not Active” in data set [4]. Besides, the Emax at 0.5 h was 95% in [9] and 76% in data set [12]. The EC50 in data set [10] was 0.57 µM; in [11] it was 0.71 µM.

With `O=C(NCc1cn(CCc2c[nH]c3ccccc23)nn1)c1cc(=O)c2c(OCc3ccc(Br)cc3)cccc2o1`, the Activity in data set [1] is 105.2%; in data set [2] it was 93.1%. Also, the IC50 in data set [3] was determined as 0.25 µM. Also, the entries for the “inhibition (INH)” value in data set [3] and in [4] were “Dose-dependent effect” and “Active”, respectively. The Emax at 0.5 h in data set [9] was 87%; in [12], 86%. Moreover, the EC50 in data set [10] was found to be 0.49 µM; in [11] it was 0.46 µM.

As to `CN(CCc1c[nH]c2ccccc12)Cc1cc(=O)c2c(OCc3ccc(Br)cc3)cccc2o1.Cl`, the Activity in [1] stood at 95.4%; in data set [2] it was 57.4%. Moreover, the IC50 in data set [3] was over 2 µM. The “inhibition (INH)” value is “Dose-dependent effect” in data set [3] and “Active” in [4]. Besides, the Emax at 0.5 h is 46% in data set [9] and 104% in data set [12]. Moreover, the EC50 in [10] was 1.77 µM; in [11] it was 1.11 µM.

With `COc1ccc2[nH]cc(CCN(C)Cc3cc(=O)c4c(OCc5ccc(Br)cc5)cccc4o3)c2c1`, the results for the Activity in data set [1] and in data set [2] were 102.5% and 82.3%, respectively. Besides, the IC50 in [3] stood at 0.82 µM. Besides, the results for the “inhibition (INH)” value in data set [3] and in data set [4] were “Dose-dependent effect” and “Active”, respectively. Further, the Emax at 0.5 h in data set [9] is 75%; in data set [12] it was 106%. Also, the EC50 in data set [10] was 1.13 µM; in data set [11], 0.6 µM.

Usually IC50 stands for the concentration needed to halve the response being measured. Broadly, the EC50 is the concentration giving half of the maximal effect.

The values are drawn from ChEMBL document CHEMBL3108696, “Structure-activity relationships of chromone derivatives toward the mechanism of interaction with and inhibition of breast cancer resistance protein ABCG2” (J Med Chem, 2013).
